Test results published in ChEMBL document CHEMBL1932971, “Synthesis of uriedo and thiouriedo derivatives of peptide conjugated heterocycles - A new class of promising antimicrobials” (2012).
Values after ≈ are worked out from the molar mass of the structure shown. Numbered stars: 1 amine (or outer) side, 2 acyl side, 3 side chain; on linkers, the order of the positions; unused ones are H or OH. Peptide text beside a SMILES is read from it. * marks the point of attachment. Piperazinyl(4-(2,3-Cl2Ph)) = Clc1cccc(N2CCN(*)CC2)c1Cl; Thiocarbamoyl(N-4-ClPh) = S=C(Nc1ccc(Cl)cc1)*; Thiocarbamoyl(4-MeOPh) = COc1ccc(NC(=S)*)cc1; NH(4-MeO-phenyl) = COc1ccc(N*)cc1; NH(4-Cl-phenyl) = Clc1ccc(N*)cc1; X1 = Fc1ccc2c(C3CCN(*)CC3)noc2c1; NH(2-F-phenyl) = Fc1ccccc1N*; CO = O=C([*:1])[*:2]

Columns and labels:
Assay type in all cases: functional
Escherichia coli [1] = experiment: Antibacterial activity against Escherichia coli at 30 ug/ml after 24 hrs by agar well diffusion method; settings: read-out: DIZ
Outline: (§1)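 Agar well diffusion. Inocula were grown in nutrient broth at 37 °C for 24 h, then subcultured in nutrient broth at room temperature. Compounds were made as a 1 mg/mL DMSO stock and diluted to 30 µg/mL final. Nutrient agar plates were spread-inoculated and 6 mm wells each got 0.1 mL. Controls were amoxicillin (reference) and DMSO (negative). Incubation was 24 h at 37 °C. Inhibition zone was measured in mm as the mean of three determinations.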

Xanthomonas oryzae [2] = experiment: Antibacterial activity against Xanthomonas oryzae at 30 ug/ml after 24 hrs by agar well diffusion method; settings: read-out: DIZ
Klebsiella pneumoniae [3] = experiment: Antibacterial activity against Klebsiella pneumoniae at 30 ug/ml after 24 hrs by agar well diffusion method; settings: read-out: DIZ; outline: as §1
Staphylococcus aureus [4] = experiment: Antibacterial activity against coagulase-positive Staphylococcus aureus at 30 ug/ml after 24 hrs by agar well diffusion method; settings: read-out: DIZ; outline: as §1
Escherichia coli [5] = experiment: Antibacterial activity against Escherichia coli after 24 hrs by microdilution method
Xanthomonas oryzae [6] = experiment: Antibacterial activity against Xanthomonas oryzae after 24 hrs by microdilution method
Klebsiella pneumoniae [7] = experiment: Antibacterial activity against Klebsiella pneumoniae after 24 hrs by microdilution method
Staphylococcus aureus [8] = experiment: Antibacterial activity against coagulase-positive Staphylococcus aureus after 24 hrs by microdilution method
Aspergillus niger [9] = experiment: Antifungal activity against Aspergillus niger at 30 ug/ml after 72 hrs by agar well diffusion method; settings: read-out: DIZ
Outline: (§2)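 Fungal well diffusion. Inocula were subcultured in nutrient broth for one day, then spread on solidified medium. Compounds were made as a 1 mg/mL DMSO stock and diluted to 30 µg/mL final. Each 6 mm well got 0.1 mL. Controls were bavistin (reference) and DMSO (negative). Plates stood for 3 days at room temperature. Inhibition zone was measured in mm as the mean of three determinations.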

Aspergillus flavus [10] = experiment: Antifungal activity against Aspergillus flavus at 30 ug/ml after 72 hrs by agar well diffusion method; settings: read-out: DIZ; outline: as §2
Fusarium oxysporum [11] = experiment: Antifungal activity against Fusarium oxysporum at 30 ug/ml after 72 hrs by agar well diffusion method; settings: read-out: DIZ; outline: as §2
Aspergillus niger [12] = experiment: Antifungal activity against Aspergillus niger after 72 hrs by microdilution method
Aspergillus flavus [13] = experiment: Antifungal activity against Aspergillus flavus after 72 hrs by microdilution method
Fusarium oxysporum [14] = experiment: Antifungal activity against Fusarium oxysporum after 72 hrs by microdilution method

Compound | zone of inhibition at 30 µg/mL (Escherichia coli [1]) [mm] | zone of inhibition at 30 µg/mL (Xanthomonas oryzae [2]) [mm] | zone of inhibition at 30 µg/mL (Klebsiella pneumoniae [3]) [mm] | zone of inhibition at 30 µg/mL (Staphylococcus aureus [4]) [mm] | MIC (Escherichia coli [5]) [µg/mL] | MIC (Xanthomonas oryzae [6]) [µg/mL] | MIC (Klebsiella pneumoniae [7]) [µg/mL] | MIC (Staphylococcus aureus [8]) [µg/mL] | zone of inhibition at 30 µg/mL (Aspergillus niger [9]) [mm] | zone of inhibition at 30 µg/mL (Aspergillus flavus [10]) [mm] | zone of inhibition at 30 µg/mL (Fusarium oxysporum [11]) [mm] | MIC (Aspergillus niger [12]) [µg/mL] | MIC (Aspergillus flavus [13]) [µg/mL] | MIC (Fusarium oxysporum [14]) [µg/mL]
CC(C)[C@H](NC(=O)CNC(=S)Nc1ccc(Cl)cc1)C(=O)NCC(=O)N[C@H](C(=O)N1CCC[C@H]1C(=O)N1CCN(c2cccc(Cl)c2Cl)CC1)C(C)C ({Thiocarbamoyl(N-4-ClPh)}-GVGVP-{Piperazinyl(4-(2,3-Cl2Ph))}) | 29 | 31 | 24 | 26 | 9.5 (≈ 11.7 µM) | 8.75 (≈ 10.8 µM) | 7 (≈ 8.64 µM) | 9 (≈ 11.1 µM) | 32 | 24 | 29 | 6.75 (≈ 8.33 µM) | 7.75 (≈ 9.56 µM) | 8.75 (≈ 10.8 µM)
CC(C)[C@H](NC(=O)CNC(=O)Nc1ccccc1F)C(=O)NCC(=O)N[C@H](C(=O)N1CCC[C@H]1C(=O)N1CCN(c2cccc(Cl)c2Cl)CC1)C(C)C ({NH(2-F-phenyl)-CO}-GVGVP-{Piperazinyl(4-(2,3-Cl2Ph))}) | 33 | 34 | 32 | 29 | 8.25 (≈ 10.6 µM) | 7.25 (≈ 9.32 µM) | 6 (≈ 7.71 µM) | 7.25 (≈ 9.32 µM) | 35 | 31 | 32 | 5.5 (≈ 7.07 µM) | 6.25 (≈ 8.04 µM) | 7.5 (≈ 9.64 µM)
CC[C@H](C)[C@H](NC(=O)CNC(=O)CNC(=O)Nc1ccccc1F)C(=O)N1CCC[C@H]1C(=O)N1CCN(c2cccc(Cl)c2Cl)CC1 ({NH(2-F-phenyl)-CO}-GGIP-{Piperazinyl(4-(2,3-Cl2Ph))}) | 29 | 26 | 23 | 24 | 13 (≈ 18.8 µM) | 10 (≈ 14.4 µM) | 10 (≈ 14.4 µM) | 12 (≈ 17.3 µM) | 32 | 28 | 30 | 11 (≈ 15.9 µM) | 14 (≈ 20.2 µM) | 15 (≈ 21.7 µM)
O=C(CNC(=S)Nc1ccc(Cl)cc1)N[C@@H](Cc1ccccc1)C(=O)NCC(=O)N[C@@H](Cc1ccccc1)C(=O)N1CCC[C@H]1C(=O)N1CCN(c2cccc(Cl)c2Cl)CC1 ({Thiocarbamoyl(N-4-ClPh)}-GFGFP-{Piperazinyl(4-(2,3-Cl2Ph))}) | 32 | 33 | 32 | 30 | 6.75 (≈ 7.45 µM) | 6.75 (≈ 7.45 µM) | 5 (≈ 5.52 µM) | 6.25 (≈ 6.9 µM) | 34 | 30 | 31 | 5 (≈ 5.52 µM) | 6.5 (≈ 7.17 µM) | 6.25 (≈ 6.9 µM)
O=C(CNC(=O)Nc1ccc(Cl)cc1)N[C@@H](Cc1ccccc1)C(=O)NCC(=O)N[C@@H](Cc1ccccc1)C(=O)N1CCC[C@H]1C(=O)N1CCC(c2noc3cc(F)ccc23)CC1 ({NH(4-Cl-phenyl)-CO}-GFGFP-X1) | 34 | 35 | 33 | 31 | 6.25 (≈ 7.11 µM) | 6.5 (≈ 7.39 µM) | 4.75 (≈ 5.4 µM) | 6 (≈ 6.82 µM) | 38 | 31 | 35 | 4.75 (≈ 5.4 µM) | 6.25 (≈ 7.11 µM) | 6 (≈ 6.82 µM)
CC(C)[C@H](NC(=O)CNC(=O)Nc1ccc(Cl)cc1)C(=O)NCC(=O)N[C@H](C(=O)N1CCC[C@H]1C(=O)N1CCC(c2noc3cc(F)ccc23)CC1)C(C)C ({NH(4-Cl-phenyl)-CO}-GVGVP-X1) | 30 | 26 | 29 | 27 | 9.25 (≈ 11.8 µM) | 8.5 (≈ 10.9 µM) | 6.75 (≈ 8.62 µM) | 8.75 (≈ 11.2 µM) | 33 | 29 | 32 | 6.5 (≈ 8.3 µM) | 7.5 (≈ 9.57 µM) | 8.5 (≈ 10.9 µM)
COC(=O)Nc1nc2ccccc2[nH]1 [CARBENDAZIM] |  |  |  |  |  |  |  |  | 12 | 9 | 10 | 22 (≈ 115 µM) | 26 (≈ 136 µM) | 25 (≈ 131 µM)
CC(C)[C@H](NC(=O)CNC(=O)Nc1ccccc1F)C(=O)NCC(=O)N[C@H](C(=O)N1CCC[C@H]1C(=O)N1CCC(c2noc3cc(F)ccc23)CC1)C(C)C ({NH(2-F-phenyl)-CO}-GVGVP-X1) | 34 | 35 | 33 | 30 | 7.75 (≈ 10.1 µM) | 6.75 (≈ 8.8 µM) | 5.25 (≈ 6.85 µM) | 6.75 (≈ 8.8 µM) | 36 | 32 | 33 | 5 (≈ 6.52 µM) | 5.75 (≈ 7.5 µM) | 7 (≈ 9.13 µM)
CC1(C)S[C@@H]2[C@H](NC(=O)[C@H](N)c3ccc(O)cc3)C(=O)N2[C@H]1C(=O)O [AMOXICILLIN] | 12 | 9 | 8 | 8 | 24 (≈ 65.7 µM) | 19 (≈ 52 µM) | 20 (≈ 54.7 µM) | 23 (≈ 62.9 µM) |  |  |  |  |  | 
CC[C@H](C)[C@H](NC(=O)CNC(=O)CNC(=O)Nc1ccc(OC)cc1)C(=O)N1CCC[C@H]1C(=O)N1CCC(c2noc3cc(F)ccc23)CC1 ({NH(4-MeO-phenyl)-CO}-GGIP-X1) | 22 | 17 | 16 | 14 |  |  |  |  | 23 | 19 | 21 |  |  | 
COc1ccc(NC(=S)NCC(=O)NCC(=O)N[C@@H](Cc2ccccc2)C(=O)N2CCC[C@H]2C(=O)N2CCN(c3cccc(Cl)c3Cl)CC2)cc1 ({Thiocarbamoyl(4-MeOPh)}-GGFP-{Piperazinyl(4-(2,3-Cl2Ph))}) | 23 | 21 | 20 | 18 |  |  |  |  | 29 | 22 | 24 |  |  | 
COc1ccc(NC(=S)NCC(=O)N[C@@H](Cc2ccccc2)C(=O)NCC(=O)N[C@@H](Cc2ccccc2)C(=O)N2CCC[C@H]2C(=O)N2CCC(c3noc4cc(F)ccc34)CC2)cc1 ({Thiocarbamoyl(4-MeOPh)}-GFGFP-X1) | 31 | 31 | 31 | 29 |  |  |  |  | 36 | 30 | 33 |  |  | 
COc1ccc(NC(=S)NCC(=O)NCC(=O)N[C@@H](Cc2ccccc2)C(=O)N2CCC[C@H]2C(=O)N2CCC(c3noc4cc(F)ccc34)CC2)cc1 ({Thiocarbamoyl(4-MeOPh)}-GGFP-X1) | 24 | 22 | 21 | 19 |  |  |  |  | 28 | 23 | 25 |  |  | 
O=C(CNC(=S)Nc1ccc(Cl)cc1)NCC(=O)N[C@@H](Cc1ccccc1)C(=O)N1CCC[C@H]1C(=O)N1CCC(c2noc3cc(F)ccc23)CC1 ({Thiocarbamoyl(N-4-ClPh)}-GGFP-X1) | 30 | 27 | 26 | 24 |  |  |  |  | 33 | 29 | 31 |  |  | 
COc1ccc(NC(=S)NCC(=O)N[C@H](C(=O)NCC(=O)N[C@H](C(=O)N2CCC[C@H]2C(=O)N2CCC(c3noc4cc(F)ccc34)CC2)C(C)C)C(C)C)cc1 ({Thiocarbamoyl(4-MeOPh)}-GVGVP-X1) | 28 | 28 | 26 | 24 |  |  |  |  | 31 | 26 | 26 |  |  | 
COc1ccc(NC(=O)NCC(=O)NCC(=O)N[C@@H](Cc2ccccc2)C(=O)N2CCC[C@H]2C(=O)N2CCC(c3noc4cc(F)ccc34)CC2)cc1 ({NH(4-MeO-phenyl)-CO}-GGFP-X1) | 26 | 24 | 19 | 17 |  |  |  |  | 27 | 20 | 23 |  |  | 
O=C(Nc1ccccc1F)N[C@@H](Cc1c[nH]c2ccccc12)C(=O)N1CCN(c2cccc(Cl)c2Cl)CC1 | 9 | 9 | 10 | 11 |  |  |  |  | 10 | 11 | 7 |  |  | 
